ChEMBL document CHEMBL1166010, “(E)-2-styrylchromones as potential anti-norovirus agents” (Bioorg Med Chem, 2010)

Tests used:
[1] = Cytotoxicity against mouse RAW264.7 cells after 48 hrs by MTT assay; format: cell-based
[2] = Cytotoxicity against mouse RAW264.7 cells assessed as maximum non-toxic dose after 48 hrs by MTT assay; format: cell-based
Summary of the method: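 RAW 264.7 cells exposed 48 h to serial dilutions (top 150 µM, 100 µM for one compound) in duplicate, control 0.25% DMSO. MTT 0.5 mg/mL added for 4 h, formazan dissolved in DMSO, absorbance 550 nm. […] 3–4 independent experiments.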

[3] = Cytotoxicity against mouse RAW264.7 cells assessed as cell viability at 2.34 uM after 48 hrs by MTT assay; format: cell-based; conditions: read-out: Activity
[4] = Antiviral activity against MNV1 CW1 infected in mouse RAW264.7 cells assessed as inhibition of viral plaque formation after 24 hrs by neutral red staining; format: functional, cell-based, Murine norovirus 1; conditions: for IC50: Murine norovirus 1, CW1, RAW264.7, 24 h
Summary of the method: (§1)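 Confluent RAW 264.7 cells (plated at 5.0 × 10^5 cells/mL, 24 h, then maintenance medium with 2% FBS) infected 1 h at 37 °C with MNV-1.CW1 at 20-80 PFU/well, with compound present during infection and in first agarose overlay for 24 h. Second overlay with neutral red, further 24 h, plaques counted. Top concentration 50 µM (10 µM for some).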

[5] = Antiviral activity against MNV1 CW1 infected in mouse RAW264.7 cells assessed as inhibition of viral plaque formation at 10 uM after 24 hrs by neutral red staining; format: functional, Murine norovirus 1; conditions: Norwalk virus, CW1, RAW264.7, 24 h; summary of the method: as §1
[6] = Selectivity index, ratio of CC50 for mouse RAW264.7 cells to IC50 for MNV1 CW1 infected in mouse RAW264.7 cells; format: functional
rhinovirus B14 = assay: Antiviral activity against HRV-14 infected in human HeLa cells assessed as inhibition of viral plaque formation; format: functional, organism-based; conditions: Rhinovirus B
rhinovirus A1B = assay: Antiviral activity against HRV-1B infected in human HeLa cells assessed as inhibition of viral plaque formation; format: functional, organism-based, Human rhinovirus 1B; conditions: Rhinovirus A
[7] = Antiviral activity against MNV1 CW1 infected in mouse RAW264.7 cells assessed as inhibition of viral plaque formation at 50 uM after 24 hrs by neutral red staining; format: functional, Murine norovirus 1; conditions: Norwalk virus, CW1, RAW264.7, 24 h; summary of the method: as §1
[8] = Antiviral activity against MNV1 CW1 infected in mouse RAW264.7 cells assessed as inhibition of viral plaque formation treated for 1 hr during viral infection followed by 48 hrs compound addition post infection by neutral red staining; format: functional, cell-based, Murine norovirus 1; conditions: Norwalk virus, CW1, RAW264.7; summary of the method: as §1
RAW264.7 [9] = assay: Cytotoxicity against mouse RAW264.7 cells at 100 uM after 48 hrs by MTT assay; format: cell-based; conditions: raw264.7, 48 h
[10] = (§2) Antiviral activity against MNV1 CW1 infected in mouse RAW264.7 cells assessed as inhibition of viral plaque formation treated for 48 hrs after viral infection by neutral red staining; format: functional, cell-based, Murine norovirus 1; conditions: Norwalk virus, CW1, RAW264.7, 48 h
Summary of the method: (§3)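 Compound added only in the agarose overlays for 48 h after 1 h MNV-1.CW1 infection of confluent RAW 264.7 cells; neutral red second overlay at 24 h, plaques counted after further 24 h. IC50 relative to DMSO-treated infected control; run alongside standard conditions.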

RAW264.7 [11] = assay: as §2; format: functional, cell-based; conditions: Murine norovirus 1; summary of the method: as §3
[12] = (§4) Antiviral activity against MNV1 CW1 infected in mouse RAW264.7 cells assessed as inhibition of viral plaque formation treated for 1 hr during viral infection by neutral red staining; format: functional, cell-based, Murine norovirus 1; conditions: Norwalk virus, CW1, RAW264.7, 1 h
Summary of the method: (§5)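 Time-of-addition variant: RAW 264.7 cells exposed to serial compound concentrations only during the 1 h MNV-1.CW1 infection at 37 °C, then compound-free agarose overlays (neutral red second overlay, 24 h + 24 h) and plaque count. IC50 vs DMSO control; three independent experiments in duplicate.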

RAW264.7 [13] = assay: as §4; format: functional, cell-based; conditions: Murine norovirus 1; summary of the method: as §5

Row | SMILES | CC50 at 48 h [1] | MNTC at 48 h ([2]; read-out: MNTD70) | MNTC at 48 h ([2]; read-out: MNTD90) | viability at 48 h, 2.34 µM [3] | IC50 [4] | inhibition at 10 µM [5] | Ratio CC50/IC50 [6] | IC50 (rhinovirus B14) | IC50 (rhinovirus A1B) | inhibition at 50 µM [7] | inhibition (INH) [4] | IC50 [8] | Activity (RAW264.7 [9]) | IC50 [10] | inhibition (RAW264.7 [11]) | IC50 [12] | inhibition (RAW264.7 [13])
1 | C/C(=C\c1ccccc1)c1oc2ccccc2c(=O)c1O | 46.7 µM | 18.8 µM | < 2.34 µM | 81% | > 10 µM | 40.8% |  |  |  |  |  |  |  |  |  |  | 
2 | O=c1cc(/C=C/c2ccccc2)oc2ccccc12 | > 150 µM | > 150 µM | 75 µM |  | 17.7 µM |  | >8.5 | > 25 µM | 6.19 µM |  |  |  |  |  |  |  | 
3 | COc1c(/C=C/c2ccccc2)oc2ccccc2c1=O | > 150 µM | 75 µM | 37.5 µM |  | 37.9 µM |  | >4 | 1.6 µM | 1.1 µM |  |  |  |  |  |  |  | 
4 | C/C(=C\c1ccccc1)c1cc(=O)c2ccccc2o1 | > 150 µM | > 150 µM | > 150 µM |  | 18 µM |  | >8.3 |  |  |  |  |  |  |  |  |  | 
5 | O=c1cc(/C=C/c2ccc(O)cc2)oc2ccccc12 | > 150 µM | > 150 µM | < 2.34 µM | 86% | > 50 µM |  |  | 6.41 µM | 9.29 µM | 21.1% |  |  |  |  |  |  | 
6 | O=c1ccoc2ccccc12 [CHROMONE] | > 150 µM | > 150 µM | 37.5 µM |  | > 50 µM |  |  |  |  |  | 29.9% |  |  |  |  |  | 
7 | Cc1ccc(/C=C/c2cc(=O)c3ccccc3o2)cc1 | > 150 µM | > 150 µM | > 150 µM |  | 23.7 µM |  | >6.3 | > 6.25 µM | > 6.25 µM |  |  |  |  |  |  |  | 
8 | O=c1cc(/C=C/c2ccccc2)oc2cccc(O)c12 | > 150 µM | > 150 µM | 4.69 µM |  | 7 µM |  | >21.6 |  |  |  |  | 6.9 µM | Non-toxic | 8.2 µM | Dose-dependent effect | 39 µM | Dose-dependent effect
9 | O=c1cc(/C=C/c2ccc(Cl)cc2)oc2ccccc12 |  | > 150 µM | 75 µM |  |  |  |  |  |  |  |  |  |  |  |  |  | 
10 | COc1ccc(/C=C/c2cc(=O)c3ccccc3o2)cc1 |  | > 100 µM | 50 µM |  |  |  |  |  |  |  |  |  |  |  |  |  | 
11 | O=c1cc(/C=C/c2ccccc2)oc2cccc(OCc3ccccc3)c12 | > 150 µM | > 150 µM | 75 µM |  | > 50 µM |  |  |  |  | 39.4% |  |  |  |  |  |  | 
12 | O=c1c(O)c(/C=C/c2ccccc2)oc2ccccc12 | 52.1 µM | 18.8 µM | 2.34 µM |  | > 10 µM | 6.8% |  | 9.76 µM | 5.13 µM |  |  |  |  |  |  |  | 
